Test results taken from ChEMBL document CHEMBL2311473, “Characterization of antimicrobial, cytotoxic, and antiendotoxin properties of short peptides with different hydrophobic amino acids at "a" and "d" positions of a heptad repeat sequence” (J Med Chem, 2013).
Converted amounts (≈) assume the structure as drawn. The source made the active and inactive calls. No cut-off for these calls is given here.

How the values were obtained:
[1] = Binding affinity to PE/PG lipid vesicles assessed as increase in helical structure at 36 uM by circular dichroism analysis; assay type: physicochemical
Method in brief: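 Peptides (~36 μM) with ~500 μM PC/Chol (8:1 w/w) or PE/PG (7:3 w/w) vesicles. CD spectra 250–190 nm at ~30 °C in 0.2 cm cuvette; 4–6 scans averaged at 20 nm/min, 0.5 nm interval.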

[2] = system: Staphylococcus aureus; experiment: Bactericidal activity against Staphylococcus aureus ATCC 9144 assessed as induction of membrane depolarization at up to 7 uM by DiSC3(5) staining-based fluorescence assay; assay type: functional, organism-based
Method in brief: (§1)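 Membrane potential dye diS-C3-5 preincubated 1 h with hRBC or S. aureus suspensions; I0 is steady-state fluorescence after this incubation. Peptide then added at varying concentrations. Depolarization expressed as percentage fluorescence recovery (Ft) versus peptide concentration.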

[3] = system: Cryptococcus neoformans; experiment: Antifungal activity against Cryptococcus neoformans after 72 hrs by NCCLS microbroth dilution method; assay type: functional
Method in brief: (§2)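 Microbroth dilution in MOPS-buffered RPMI 1640 following NCCLS guidelines. Inoculum 1−5 × 10^3 cells/mL, peptide range 50−0.36 (mass/mL). Plates held in a moist chamber at 35 °C and A492 read after 48 h (Candida spp.), 72 h (A. fumigatus, S. schenckii, C. neoformans) or 96 h (T. mentagrophytes). MIC taken as 90% growth inhibition versus growth control.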

[4] = system: RAW264.7; experiment: Antiinflammatory activity in mouse RAW264.7 cells assessed as inhibition of LPS-induced NO production at 6 uM by Griess method; assay type: functional; set-up: scale not given: the % may be the effect or the level left
Method in brief: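 RAW 264.7 cells plated at 5 × 10^5/well and exposed to LPS (E. coli 0111:B4, 1 μg/mL) together with peptide at varying doses. Cells with and without LPS served as maximum and basal NO controls. Nitrite in the supernatant measured by Griess reagent at 548 nm against a sodium nitrite standard curve, and percent inhibition of NO calculated.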

[5] = Induction of dissipation of diffusion potential in PC/Chol lipid vesicles by fluorescence assay; assay type: physicochemical
Method in brief: (§3)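 SUVs of PC/Chol (8:1 w/w) or PE/PG (7:3 w/w) treated with peptide. Dissipation of diffusion potential taken as percentage fluorescence recovery ~5 min after peptide addition, with valinomycin used for reference levels. Plotted against peptide/lipid molar ratio.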

[6] = Drug uptake in human RBC assessed as membrane localization at 9 uM after 10 to 30 mins by confocal microscopic analysis; assay type: ADME; conditions: erythrocyte
Method in brief: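 Fresh hRBCs (3% in PBS) incubated with NBD-labeled peptide (~9.0 μM) for 10–30 min at 37 °C. Washed, fixed in 2% paraformaldehyde 10 min, and imaged by confocal microscopy at constant photomultiplier setting.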

[7] = system: Candida albicans; experiment: Antifungal activity against Candida albicans after 48 hrs by NCCLS microbroth dilution method; assay type: functional; method in brief: as §2
[8] = system: RAW264.7; experiment: Antiinflammatory activity in mouse RAW264.7 cells assessed as downregulation of LPS-induced iNOS2 expression at 4.5 uM after 24 hrs by Western blotting analysis; assay type: functional, cell-based
Method in brief: (§4)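 RAW 264.7 cells (~2 × 10^5) stimulated with LPS 1 μg/mL plus peptide 4.5 μM for 24 h. Cells washed in ice-cold PBS and lysed in Laemmli buffer. SDS-PAGE (8% gel iNOS-2, 12% TNF-α), nitrocellulose transfer, alkaline phosphatase secondary with NBT/BCIP. Band densities normalized to β-actin. LPS-only and untreated cells served as controls.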

[9] = system: Staphylococcus epidermidis; experiment: Antibacterial activity against Staphylococcus epidermidis NRRL B-4268 after 18 hrs by broth dilution method; assay type: functional; conditions: NRRL B-4268, 18 h
Method in brief: (§5)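 Bacteria grown aerobically at 37 °C in Mueller-Hinton broth to mid-log phase (OD600), diluted to ~10^6 cfu/mL, then mixed 1:1 with 2-fold serial peptide dilutions in water. Incubation ~18 h at 37 °C before MIC read-out (μM).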

[10] = system: Escherichia coli; experiment: Bactericidal activity against Escherichia coli ATCC 10536 assessed as induction of membrane damage at 5 uM after 30 mins by propidium iodide staining-based flow cytometric analysis; assay type: functional, organism-based
Method in brief: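 Mid-log E. coli incubated with peptide (~5.0 μM) 30 min at 37 °C with shaking. Cells washed twice in PBS, stained with propidium iodide 30 min at 4 °C, washed and resuspended. 10000 events per sample by flow cytometry, compared with peptide-free control.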

[11] = system: Lipopolysaccharide (LPS); experiment: Binding affinity to LPS assessed as inhibition of LPS-induced LAL enzyme activation at 4.5 uM after 30 mins by spectrophotometric analysis
Method in brief: (§6)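 Chromogenic limulus amoebocyte lysate endotoxin kit. Peptide binding to LPS estimated from inhibition of LPS-induced LAL enzyme activation, i.e. reduced substrate colour, and reported as percentage LPS binding.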

[12] = system: Trichophyton mentagrophytes; experiment: Antifungal activity against Trichophyton mentagrophytes after 96 hrs by NCCLS microbroth dilution method; assay type: functional; method in brief: as §2
[13] = Binding affinity to PC/Chol lipid vesicles assessed as decrease in acrylamide-induced tryptophan fluorescence quenching at 1 uM; assay type: physicochemical
Method in brief: (§7)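 Acrylamide quencher added in aliquots from 3.0 M stock to peptide with PC/Chol (8:1) or PE/PG (7:3) SUVs, peptide/lipid 1:100. Trp excited at 295 nm. Values corrected for dilution and vesicle-blank scatter, then fitted to Stern–Volmer F0/F = 1 + KSV[Q].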

[14] = system: Sporothrix schenckii; experiment: Antifungal activity against Sporothrix schenckii after 72 hrs by NCCLS microbroth dilution method; assay type: functional; method in brief: as §2
[15] = system: Bacillus subtilis; experiment: Antibacterial activity against Bacillus subtilis ATCC 6633 after 18 hrs by broth dilution method; assay type: functional; conditions: ATCC 6633, 18 h; method in brief: as §5
[16] = system: Escherichia coli; experiment: Drug uptake in Escherichia coli ATCC 10536 assessed as membrane localization at 3 uM after 30 mins by confocal microscopic analysis; assay type: ADME, organism-based; conditions: in vivo, 0.5 h
Method in brief: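 E. coli (~10^6 CFU/mL) in LB incubated with fluorescent-labeled peptide (~3.0 μM) for half an hour. Cells centrifuged, washed and imaged by confocal microscopy (DIC and fluorescence).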

[17] = system: RAW264.7; experiment: Antiinflammatory activity in mouse RAW264.7 cells assessed as inhibition of LPS-induced IL6 secretion at 1.5 to 4.5 uM after 12 hrs by ELISA; assay type: functional, cell-based
Method in brief: (§8)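 RAW 264.7 cells treated with LPS alone or LPS plus peptide. TNF-α and IL-6 measured by ELISA in culture supernatant and expressed as percentage inhibition of LPS-induced secretion. Mean of three independent experiments, SD shown.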

[18] = system: Staphylococcus aureus; experiment: Antibacterial activity against Staphylococcus aureus ATCC 9144 after 18 hrs by broth dilution method; assay type: functional; conditions: ATCC 9144, 18 h; method in brief: as §5
[19] = system: RAW264.7; experiment: Antiinflammatory activity in mouse RAW264.7 cells assessed as inhibition of LPS-induced TNFalpha secretion at 1.5 to 4.5 uM after 12 hrs by ELISA; assay type: functional, cell-based; method in brief: as §8
[20] = system: Lipopolysaccharide (LPS); experiment: Binding affinity to LPS assessed as increase in helical structure at 36 uM by circular dichroism analysis
Method in brief: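 CD spectra of peptides (36 μM) recorded alone and with LPS at 3.8 and 6.25 μM.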

[21] = system: Escherichia coli; experiment: Antibacterial activity against Escherichia coli ATCC 10536 after 18 hrs by broth dilution method; assay type: functional; conditions: ATCC 10536, 18 h; method in brief: as §5
[22] = Induction of dissipation of diffusion potential in PE/PG lipid vesicles by fluorescence assay; assay type: physicochemical; method in brief: as §3
[23] = Cytotoxicity against human RBC assessed as induction of membrane damage at 25 uM after 5 mins by annexin V-FITC staining-based FACS flow cytometric analysis; assay type: cell-based; conditions: erythrocyte
Method in brief: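 hRBCs (~3.0 × 10^7 cells/mL) treated with peptide (~25.0 μM) for 5 min at room temperature. Stained with FITC-annexin V and analysed by flow cytometry, 10000 events, compared with untreated control.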

[24] = system: Aspergillus fumigatus; experiment: Antifungal activity against Aspergillus fumigatus after 72 hrs by NCCLS microbroth dilution method; assay type: functional; method in brief: as §2
[25] = system: Klebsiella pneumoniae; experiment: Antibacterial activity against Klebsiella pneumoniae ATCC 27736 after 18 hrs by broth dilution method; assay type: functional; conditions: ATCC 27736, 18 h; method in brief: as §5
[26] = system: Lipopolysaccharide (LPS); experiment: Binding affinity to LPS assessed as inhibition of LPS-induced LAL enzyme activation at 18 uM after 30 mins by spectrophotometric analysis; method in brief: as §6
[27] = Binding affinity to PE/PG lipid vesicles assessed as decrease in decrease in acrylamide-induced tryptophan fluorescence quenching at 1 uM; assay type: physicochemical; method in brief: as §7
[28] = Cytotoxicity against human RBC assessed as induction of membrane depolarization at up to 16 uM by DiSC3(5) staining-based fluorescence assay; assay type: cell-based; conditions: erythrocyte; method in brief: as §1
[29] = Cytotoxicity against human RBC assessed as hemolysis at 60 uM; assay type: cell-based, Erythrocyte; conditions: red blood cells (RBC), read-out: Activity
Method in brief: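 hRBCs in PBS exposed to peptide. Hemoglobin release read as supernatant absorbance at 540 nm. Hemolysis % = (Asample − Ablank)/(Atriton − Ablank) × 100, with PBS blank and 0.2% Triton X-100 (final) as 100% reference.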

[30] = system: Lipopolysaccharide (LPS); experiment: Binding affinity to FITC-tagged LPS assessed as induction of disintegration up to 40 uM by […]; conditions: in the assay text read “fluorescence dequenching” for “circular dichroism”
Method in brief: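 FITC-LPS (0.5 μg/mL) titrated with increasing peptide concentrations. Disaggregation read as dequenching, i.e. rise in FITC fluorescence, monitored after each addition until emission reached equilibrium.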

[31] = system: NIH3T3; experiment: Cytotoxicity against mouse 3T3 cells assessed as cell viability up to 25 uM by MTT assay; assay type: cell-based
Method in brief: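 Murine 3T3 fibroblasts, grown in DMEM/IMDM with 10% FCS at 37 °C, 5% CO2, seeded at 10000 cells/well. Viability after peptide exposure measured by MTT (mitochondrial dehydrogenase) across a dose range.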

[32] = Binding affinity to PE/PG lipid vesicles assessed as induction of large blue shift at 1 uM by fluorescence assay; assay type: physicochemical
[33] = system: Lipopolysaccharide (LPS); experiment: Binding affinity to LPS assessed as inhibition of LPS-induced LAL enzyme activation at 9 uM after 30 mins by spectrophotometric analysis; method in brief: as §6
[34] = Binding affinity to PC/Chol lipid vesicles assessed as induction of large blue shift at 1 uM by fluorescence assay; assay type: physicochemical
[35] = system: Pseudomonas aeruginosa; experiment: Antibacterial activity against Pseudomonas aeruginosa ATCC BAA-427 after 18 hrs by broth dilution method; assay type: functional; conditions: ATCC BAA-427, 18 h; method in brief: as §5
[36] = system: Candida parapsilosis; experiment: Antifungal activity against Candida parapsilosis ATCC 22019 after 48 hrs by NCCLS microbroth dilution method; assay type: functional; conditions: Lodderomyces parapsilosis, ATCC 22019, 48 h; method in brief: as §2
[37] = system: Staphylococcus aureus; experiment: Antibacterial activity against methicillin-resistant Staphylococcus aureus after 18 hrs by broth dilution method; assay type: functional; method in brief: as §5
[38] = system: RAW264.7; experiment: Antiinflammatory activity in mouse RAW264.7 cells assessed as downregulation of LPS-induced TNFalpha expression at 4.5 uM after 24 hrs by Western blotting analysis; assay type: functional, cell-based; method in brief: as §4

SMILES: CC(C)[C@H](N)C(=O)O [VALINE]
- Activity [1]: Active
- Activity [2]: Active
- MIC [3]: 8.4 µM (≈ 0.984 µg/mL)
- Activity [4]: 50%
- Activity [5]: Active
- Drug uptake [6]: Active
- MIC [7]: 9.6 µM (≈ 1.12 µg/mL)
- Activity [8]: Active
- MIC [9]: 6 µM (≈ 0.703 µg/mL)
- Activity [10]: Active
- inhibition [11]: 8%
- MIC [12]: 6 µM (≈ 0.703 µg/mL)
- Activity [13]: Not Active
- MIC [14]: 6 µM (≈ 0.703 µg/mL)
- MIC [15]: 6.8 µM (≈ 0.797 µg/mL)
- Drug uptake [16]: Active
- inhibition [17]: Active
- MIC [18]: 5.1 µM (≈ 0.597 µg/mL)
- inhibition [19]: Active
- Activity [20]: Active
- MIC [21]: 3 µM (≈ 0.351 µg/mL)
- Activity [22]: Active
- Activity [23]: Non-toxic
- MIC [24]: 8.4 µM (≈ 0.984 µg/mL)
- MIC [25]: 3.2 µM (≈ 0.375 µg/mL)
- inhibition [26]: 29%
- Activity [27]: Active
- Activity [28]: Non-toxic
- hemolysis at 60 µM [29]: 10%
- Activity [30]: Active
- Activity [31]: Toxic
- Activity [32]: Active
- inhibition [33]: 22%
- Activity [34]: Not Active
- MIC [35]: 3.2 µM (≈ 0.375 µg/mL)
- MIC [36]: 1.5 µM (≈ 0.176 µg/mL)
- MIC [37]: 12.5 µM (≈ 1.46 µg/mL)
- Activity [38]: Active
